Test results taken from ChEMBL document CHEMBL1135414, “Structure-activity relationships at human and rat A2B adenosine receptors of xanthine derivatives substituted at the 1-, 3-, 7-, and 8-positions” (J Med Chem, 2002).
pKi: −log10 of the molar value. Blank lines part the entries; values can stand above or below the compound they belong to.

Tests used:
Adenosine receptor A2b [1] = biological target: T1, Adenosine receptor A2b (Homo sapiens, UniProt P29275); assay: Binding affinity at human Adenosine A2B receptor expressed in HEK293 cells, using [125I]ABOPX as radioligand; assay type: cell-based
T1 sequence (P29275 whole entry): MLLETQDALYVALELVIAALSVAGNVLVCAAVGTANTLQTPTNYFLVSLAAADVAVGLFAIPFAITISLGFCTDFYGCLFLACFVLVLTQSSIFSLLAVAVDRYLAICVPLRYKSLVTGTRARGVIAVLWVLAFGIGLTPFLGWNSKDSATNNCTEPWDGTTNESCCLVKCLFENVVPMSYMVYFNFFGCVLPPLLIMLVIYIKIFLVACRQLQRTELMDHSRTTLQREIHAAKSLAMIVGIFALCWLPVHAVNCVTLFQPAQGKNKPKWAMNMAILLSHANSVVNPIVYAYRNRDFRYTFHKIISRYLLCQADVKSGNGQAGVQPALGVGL

Adenosine receptor A1 = biological target: T2, Adenosine receptor A1 (Rattus norvegicus, UniProt P25099); assay: Binding affinity of specific [3H]R-PIA binding to rat Adenosine A1 receptor in HEK293 cells; assay type: cell-based
T2 sequence (P25099 whole entry): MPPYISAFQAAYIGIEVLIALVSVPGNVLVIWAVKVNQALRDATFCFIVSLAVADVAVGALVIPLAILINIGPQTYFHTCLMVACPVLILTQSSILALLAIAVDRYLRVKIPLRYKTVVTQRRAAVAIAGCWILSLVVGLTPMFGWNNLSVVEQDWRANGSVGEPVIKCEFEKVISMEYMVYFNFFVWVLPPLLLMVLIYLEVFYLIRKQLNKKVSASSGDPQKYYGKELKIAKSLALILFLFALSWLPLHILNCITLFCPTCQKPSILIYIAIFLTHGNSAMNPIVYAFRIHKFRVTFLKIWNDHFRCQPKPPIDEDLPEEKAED

Adenosine receptor A3 = biological target: T3, Adenosine receptor A3 (Homo sapiens, UniProt P0DMS8); assay: Inhibition of [125I]I-AB-MECA binding to human Adenosine A3 receptor
T3 sequence (P0DMS8 whole entry): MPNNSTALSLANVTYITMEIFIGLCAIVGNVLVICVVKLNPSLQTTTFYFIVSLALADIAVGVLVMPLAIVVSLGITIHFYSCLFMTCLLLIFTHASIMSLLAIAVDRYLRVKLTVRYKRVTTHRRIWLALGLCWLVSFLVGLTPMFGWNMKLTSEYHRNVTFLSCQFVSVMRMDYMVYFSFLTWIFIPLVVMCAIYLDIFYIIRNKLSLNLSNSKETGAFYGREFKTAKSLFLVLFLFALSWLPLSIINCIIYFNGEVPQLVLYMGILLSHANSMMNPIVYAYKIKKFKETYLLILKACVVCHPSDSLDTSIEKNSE

[2] = biological target: Adenosine receptor A2a (Rattus norvegicus) (UniProt P30543); assay: Displacement of [3H]-CGS- 21680 from Adenosine A2A receptor of rat striatal membranes; assay type: cell membranes; design: concentration or dose not given beside the values; conditions: Membrane
Procedure, shortened: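 Competition of specific [3H]CGS 21680 binding in rat striatal membranes, reported as Ki ± SEM or as percent displacement at the stated concentration; n = 3–5.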

Rattus norvegicus [3] = species on record: Rattus norvegicus; assay: Relative affinities for rat Adenosine A1 and Adenosine A2B receptors
Adenosine receptor A2a = Adenosine receptor A2a (Rattus norvegicus, UniProt P30543); assay: Binding affinity at rat Adenosine A2A receptor by [3H]-CGS- 21680 displacement.
Adenosine receptor A2b [4] = biological target: T4, Adenosine receptor A2b (Rattus norvegicus, UniProt P29276); assay: Inhibition of […] binding to rat Adenosine A2B receptor expressed in HEK cells; assay type: cell-based, HEK293
T4 sequence (P29276 whole entry): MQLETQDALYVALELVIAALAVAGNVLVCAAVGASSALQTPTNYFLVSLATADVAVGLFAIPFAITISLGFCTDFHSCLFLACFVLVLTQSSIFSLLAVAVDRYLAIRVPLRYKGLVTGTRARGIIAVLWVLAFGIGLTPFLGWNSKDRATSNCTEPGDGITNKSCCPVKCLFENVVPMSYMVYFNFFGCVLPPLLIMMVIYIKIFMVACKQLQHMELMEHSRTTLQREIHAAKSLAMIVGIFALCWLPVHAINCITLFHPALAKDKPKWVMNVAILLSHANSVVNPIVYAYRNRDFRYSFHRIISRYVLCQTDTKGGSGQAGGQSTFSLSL

Rattus norvegicus [5] = species on record: Rattus norvegicus; assay: Relative affinities for rat Adenosine A2A and Adenosine A2B receptors
[6] = biological target: T5, Adenosine receptor A1 (Rattus norvegicus) (UniProt P25099); assay: Percent displacement of [3H]-R-PIA from rat Adenosine A1 receptor in HEK293 cells; assay type: cell-based
T5 sequence (whole entry): T2 sequence (P25099 whole entry)

Chain of Adenosine receptor A2a (Rattus norvegicus) (P30543 whole entry): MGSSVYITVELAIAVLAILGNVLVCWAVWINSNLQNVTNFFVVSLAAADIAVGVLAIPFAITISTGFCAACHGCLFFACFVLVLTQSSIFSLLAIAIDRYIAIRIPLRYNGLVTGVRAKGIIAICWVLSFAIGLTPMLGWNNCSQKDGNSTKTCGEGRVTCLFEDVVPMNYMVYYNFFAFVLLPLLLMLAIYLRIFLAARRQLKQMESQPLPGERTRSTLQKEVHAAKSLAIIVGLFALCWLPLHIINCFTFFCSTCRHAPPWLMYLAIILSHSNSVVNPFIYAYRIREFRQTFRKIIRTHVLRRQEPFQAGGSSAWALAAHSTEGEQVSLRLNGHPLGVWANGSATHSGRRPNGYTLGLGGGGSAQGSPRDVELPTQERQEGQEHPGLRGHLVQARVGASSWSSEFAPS
Chain of Adenosine receptor A2a (P30543 whole entry): as above

pKi (Adenosine receptor A2b [1]): 6.39
pKi (Adenosine receptor A1): 4.42
pKi (Adenosine receptor A3): 5.12
SMILES: O=c1[nH]c2nc[nH]c2c(=O)n1CCc1ccccc1

Displacement [2]: < 10%
SMILES: C=CCn1c(=O)[nH]c2[nH]cnc2c1=O

pKi (Adenosine receptor A2b [1]): 4.99
Ratio (Rattus norvegicus [3]): 0.16
pKi (Adenosine receptor A1): 5.78
pKi (Adenosine receptor A3): 5.35
pKi (Adenosine receptor A2a): 5.50
pKi (Adenosine receptor A2b [4]): 4.99
Ratio (Rattus norvegicus [5]): 0.31
SMILES: Cn1c(=O)n(Cc2ccccc2)c(=O)c2[nH]cnc21

pKi (Adenosine receptor A2b [1]): 4.71
SMILES: Cn1c(=O)c2c(ncn2Cc2ccccc2)n(C)c1=O

Ratio (Rattus norvegicus [3]): 1.3
pKi (Adenosine receptor A2b [4]): 7.89
Ratio (Rattus norvegicus [5]): 48
SMILES: CCCn1c(=O)c2[nH]c(-c3ccc(OCC(=O)Nc4ccc(C#N)cc4)cc3)nc2n(CCC)c1=O

Displacement [2]: < 10%
SMILES: O=c1[nH]c2[nH]cnc2c(=O)n1C1CCCC1

pKi (Adenosine receptor A1): 6.66
pKi (Adenosine receptor A2a): 6.97
SMILES: CCCn1c(=O)c2[nH]c(-c3ccc(O)cc3O)nc2n(CCC)c1=O

SMILES: Cn1c(=O)c2c(ncn2CCCl)n(C)c1=O [7-CHLOROETHYLTHEOPHYLLINE]
pKi (Adenosine receptor A2b [1]): 5.86
Ratio (Rattus norvegicus [3]): 2.8
pKi (Adenosine receptor A1): 4.82
pKi (Adenosine receptor A2a): 5.37
pKi (Adenosine receptor A2b [4]): 5.27
Ratio (Rattus norvegicus [5]): 0.78

pKi (Adenosine receptor A2b [1]): 4.82
Ratio (Rattus norvegicus [3]): 0.95
pKi (Adenosine receptor A1): 4.75
pKi (Adenosine receptor A2a): 4.48
pKi (Adenosine receptor A2b [4]): 4.73
Ratio (Rattus norvegicus [5]): 1.8
SMILES: Cn1c(=O)c2c(ncn2CCCCCl)n(C)c1=O

pKi (Adenosine receptor A2b [1]): 5.02
SMILES: C#CCn1cnc2c1c(=O)n(C)c(=O)n2C

pKi (Adenosine receptor A2b [1]): 4.76
SMILES: Cn1c(=O)c2c(ncn2CCO)n(C)c1=O [ETOFYLLINE]

pKi (Adenosine receptor A2b [1]): 7.44
pKi (Adenosine receptor A1): 7.41
Displacement [2]: < 10%
SMILES: CCCn1c(=O)c2nc(-c3ccc(NC(C)=O)cc3)[nH]c2n(CCC)c1=O

pKi (Adenosine receptor A2b [1]): 4.94
pKi (Adenosine receptor A2a): 4.63
Displacement [6]: < 10%
SMILES: C=CCn1c(=O)c2c(nc(-c3ccccc3)n2C)n(C)c1=O

pKi (Adenosine receptor A2b [1]): 6.19
Ratio (Rattus norvegicus [3]): 5
pKi (Adenosine receptor A1): 4.56
Displacement [2]: < 10%
pKi (Adenosine receptor A3): 5.16
pKi (Adenosine receptor A2b [4]): 5.26
Ratio (Rattus norvegicus [5]): > 20
SMILES: Cn1c(=O)n(CCc2ccccc2)c(=O)c2[nH]cnc21

pKi (Adenosine receptor A2b [1]): 6.40
SMILES: COc1ccc(-c2nc3c([nH]2)c(=O)n(C)c(=O)n3C)cc1

pKi (Adenosine receptor A2b [1]): 5.00
SMILES: CC(C)CCn1c(=O)c2nc(-c3ccccc3)[nH]c2n(CC(C)C)c1=O

pKi (Adenosine receptor A2b [1]): 4.63
SMILES: Cn1cnc2c1c(=O)n(CC(=O)O)c(=O)n2C

pKi (Adenosine receptor A2b [1]): 6.90
pKi (Adenosine receptor A1): 7.41
Displacement [2]: < 10%
SMILES: CCCn1c(=O)c2nc(-c3cccc(O)c3O)[nH]c2n(CCC)c1=O

pKi (Adenosine receptor A1): 8.11
SMILES: CCCn1c(=O)[nH]c2[nH]c(C3CCCC3)nc2c1=O

SMILES: Cn1c(=O)c2[nH]c(-c3ccc([N+](=O)[O-])cc3[N+](=O)[O-])nc2n(C)c1=O
pKi (Adenosine receptor A2b [1]): 4.81

pKi (Adenosine receptor A2b [1]): 6.54
SMILES: CN(C)c1ccc(-c2nc3c([nH]2)c(=O)n(C)c(=O)n3C)cc1

Ratio (Rattus norvegicus [3]): 1.8
Displacement [2]: < 10%
Ratio (Rattus norvegicus [5]): > 10
SMILES: CCCn1c(=O)[nH]c2[nH]cnc2c1=O

pKi (Adenosine receptor A2b [1]): 5.38
SMILES: C#CCn1c(=O)c2c(ncn2C)n(C)c1=O

Displacement [2]: < 10%
SMILES: CCCCn1c(=O)[nH]c2[nH]cnc2c1=O

pKi (Adenosine receptor A2b [1]): 5.20
SMILES: CC(C)CCn1c(=O)c2[nH]cnc2n(CC(C)C)c1=O

pKi (Adenosine receptor A2b [1]): 7.43
Ratio (Rattus norvegicus [3]): 1.7
pKi (Adenosine receptor A1): 6.52
pKi (Adenosine receptor A2a): 5.72
pKi (Adenosine receptor A2b [4]): 6.76
Ratio (Rattus norvegicus [5]): 11
SMILES: C=CCn1c(=O)c2[nH]c(-c3ccccc3)nc2n(C)c1=O

pKi (Adenosine receptor A2b [1]): 5.76
pKi (Adenosine receptor A1): 5.66
Displacement [2]: < 10%
SMILES: CCCCn1c(=O)c2nc[nH]c2n(CC)c1=O

pKi (Adenosine receptor A2b [1]): 7.21
SMILES: CCn1c(=O)c2[nH]c(-c3ccccc3)nc2n(CC)c1=O

pKi (Adenosine receptor A2b [1]): 4.63
SMILES: Cn1c(=O)c2c(ncn2CCN)n(C)c1=O

pKi (Adenosine receptor A2b [1]): 5.47
SMILES: C=CCn1c(=O)c2c(ncn2C)n(CC=C)c1=O

pKi (Adenosine receptor A2b [1]): 6.29
Ratio (Rattus norvegicus [3]): 2.7
pKi (Adenosine receptor A1): 5.23
pKi (Adenosine receptor A3): 4.96
pKi (Adenosine receptor A2a): 4.47
pKi (Adenosine receptor A2b [4]): 5.67
Ratio (Rattus norvegicus [5]): 16
SMILES: C#CCn1c(=O)c2[nH]cnc2n(C)c1=O

pKi (Adenosine receptor A2b [1]): 5.12
SMILES: CCCCCCn1c(=O)c2nc[nH]c2n(CCCCCC)c1=O

pKi (Adenosine receptor A2b [1]): 5.79
pKi (Adenosine receptor A1): 4.61
pKi (Adenosine receptor A2a): 5.01
SMILES: CCn1c(=O)c2nc[nH]c2n(C)c1=O
